Test results reported in ChEMBL document CHEMBL1641452, “Synthesis and in vitro anti-hepatitis B virus activity of six-membered azanucleoside analogues” (Bioorg Med Chem, 2011).
Converted amounts (≈) assume the structure as drawn.

Columns and labels:
[1] = Cytotoxicity against human HepG2(2.2.15) cells; type: cell-based; details: read-out: TC50 (the source's name)
Hepatitis B virus = test: Antiviral activity against Hepatitis B virus infected in human HepG2.2.15 cells assessed as inhibition of viral DNA replication by semi-quantitative EIA; type: functional, organism-based; details: HepG2 2.2.15
Summary of the method: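 HepG2 2.2.15 cells, derived from hepatoblastoma HepG2 and stably transfected with HBV, were seeded in flat-bottomed tissue culture wells. They received eight consecutive daily doses of compound in RPMI1640 with 2% fetal bovine serum, with lamivudine as the positive control. HBV nucleic acids and proteins were analysed at the end of treatment (day 8).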

[2] = Selectivity index, ratio of TC50 for human HepG2(2.2.15) cells to IC50 for Hepatitis B virus; type: toxicity; details: read-out: Selectivity Index

IC50 (Hepatitis B virus) [µg/mL] | Structure (SMILES) | CC50 [1] [µg/mL] | selectivity ratio [2]
 | Cc1cn([C@@H]2[C@@H](O)[C@H](O)[C@@H](O)CN2C(=O)OC(C)(C)C)c(=O)[nH]c1=O | 1000 (≈ 2800 µM) | 
 | Cc1cn([C@H]2[C@@H](O)[C@H](O)[C@@H](O)CN2C(=O)OC(C)(C)C)c(=O)[nH]c1=O | 1000 (≈ 2800 µM) | 
 | CC(C)(C)OC(=O)N1C[C@H](O)[C@@H](O)[C@@H](O)[C@@H]1n1cc(F)c(=O)[nH]c1=O | 29 (≈ 80.3 µM) | 
247 (≈ 675 µM) | CC(C)(C)OC(=O)N1C[C@@H](O)[C@@H](O)[C@H](O)[C@H]1n1cnc2c(N)ncnc21 | 1000 (≈ 2730 µM) | 4
 | CC(C)(C)OC(=O)N1C[C@@H](O)[C@@H](O)[C@H](O)[C@@H]1n1cnc2c(N)ncnc21 | 1000 (≈ 2730 µM) | 
2.74 (≈ 7.58 µM) | CC(C)(C)OC(=O)N1C[C@@H](O)[C@@H](O)[C@H](O)[C@H]1n1cc(F)c(=O)[nH]c1=O | 37 (≈ 103 µM) | 13.5
 | CC(C)(C)OC(=O)N1CC(O)[C@@H](O)[C@H](O)[C@H]1n1cnc2c(N)ncnc21 (single isomer, unassigned) | > 1000 | 
 | CC(C)(C)OC(=O)N1CC(O)[C@@H](O)[C@H](O)[C@H]1n1ccc(=O)[nH]c1=O (single isomer, unassigned) | > 1000 | 
 | CC(C)(C)OC(=O)N1CC(O)[C@@H](O)[C@H](O)[C@H]1n1cc(F)c(=O)[nH]c1=O (single isomer, unassigned) | 192 (≈ 533 µM) | 
 | CC(C)(C)OC(=O)N1CC(O)[C@@H](O)[C@H](O)[C@H]1n1ccc(N)nc1=O (single isomer, unassigned) | > 1000 | 
93 (≈ 260 µM) | Cc1cn([C@@H]2[C@H](O)[C@H](O)C(O)CN2C(=O)OC(C)(C)C)c(=O)[nH]c1=O (single isomer, unassigned) | 430 (≈ 1200 µM) | 4.6
33 (≈ 92.4 µM) | Cc1cn([C@H]2[C@H](O)[C@H](O)C(O)CN2C(=O)OC(C)(C)C)c(=O)[nH]c1=O (single isomer, unassigned) | 577 (≈ 1620 µM) | 17.5
281 (≈ 767 µM) | CC(C)(C)OC(=O)N1CC(O)[C@@H](O)[C@@H](O)[C@@H]1n1cnc2c(N)ncnc21 (single isomer, unassigned) | 693 (≈ 1890 µM) | 3.6
316 (≈ 862 µM) | CC(C)(C)OC(=O)N1C[C@@H](O)C(O)C(O)C1n1cnc2c(N)ncnc21 (single isomer, unassigned) | 1000 (≈ 2730 µM) | 3.2
 | Cc1cn([C@@H]2[C@@H](O)[C@H](O)C(O)CN2C(=O)OC(C)(C)C)c(=O)[nH]c1=O (single isomer, unassigned) | > 1000 | 
4.51 (≈ 19.7 µM) | Nc1ccn([C@@H]2CS[C@H](CO)O2)c(=O)n1 [LAMIVUDINE] | 1000 (≈ 4360 µM) | 222
